Assay results gathered from unrelated publications.
Lines come from different studies, so protocols differ.
Target: Serine/threonine-protein kinase PAK 2 (PAK2, Homo sapiens, UniProt Q13177)

SMILES | read-out | technique | concentration | remaining binding
CCC(=O)N[C@H]1CC[C@@H](C(=O)N(C)c2ccc(-c3nc4ccccc4o3)cc2)C1 | cell-free assay | competition with immobilised ligand | 1 µM | 100%
CN(C)c1nccc(-c2cnc3ncccn23)n1 | binding |  | 1 µM | 100%
O=C(NCCCN1CCOCC1)c1ccc(Nc2nccc(-c3cc4ccccc4s3)n2)cc1 | binding | competition with immobilised ligand | 1 µM | 100%
F[C@@H]1CCN(c2nccc(-c3cnn4ncccc34)n2)C1 | binding |  | 1 µM | 100%
O=C(N[C@H]1CCCCC/C=C\C2C[C@@]2(C(=O)O)NC(=O)[C@@H]2C[C@@H](Oc3ccncc3)CN2C1=O)OC1CCCC1 (stereo partly drawn) | binding | competition with immobilised ligand | 1 µM | 79%
CCN1CCN(Cc2ccc(C(=O)Nc3ccc(C)c(Oc4ccc5c(c4)CC(=O)N5)c3)cc2C(F)(F)F)CC1 | binding | competition with immobilised ligand | 1 µM | 100%
C[C@@H]1CCN(c2nccc(-c3cnn4ncccc34)n2)C1 | binding |  | 1 µM | 99%
FC(F)(F)Oc1cccc(-c2cnc3ccc(-c4ccncc4)nn23)c1 | cell-free assay | competition with immobilised ligand | 5 µM | 43%
O=C(Nc1c[nH]nc1C(=O)NC1CCNCC1)c1cc(F)cc(F)c1 | binding | competition with immobilised ligand | 1 µM | 100%
CN(C)c1ncc(F)c(-c2cnn3ncccc23)n1 | binding |  | 1 µM | 89%
O=C(N1CCS(=O)(=O)CC1)N1C[C@H](c2ccc(OC(F)(F)F)cc2)C[C@H](c2nc(C3CC3)no2)C1 | cell-free assay | competition with immobilised ligand | 1 µM | 90%
O=C(c1ccc(Nc2ncc(Cl)c(-c3cc4ccccc4s3)n2)cc1)N1CCC(N2CCCC2)CC1 | binding | competition with immobilised ligand | 1 µM | 59%
C[C@@]1(Cc2ccc(C#N)cc2)C(=O)N(c2cc(Cl)cc(Cl)c2)c2ncc(C(=O)NC3(c4nc(C5CCC5)no4)CC3)n21 | cell-free assay | competition with immobilised ligand | 1 µM | 64%
Cc1cnc(Nc2ccc(C(=O)N3CCC(N4CCCC4)CC3)cc2)nc1-c1cc2ccccc2s1 | binding | competition with immobilised ligand | 1 µM | 76%
CCS(=O)(=O)c1cc2cc(C[C@](O)(CC(C)(C)c3ccc(F)cc3C(N)=O)C(F)(F)F)[nH]c2cn1 | cell-free assay | competition with immobilised ligand | 1 µM | 86%
c1cncc(-c2cccc(Nc3nccc(NC4CCCCC4)n3)c2)c1 | binding | competition with immobilised ligand | 10 µM | 56%
COc1ccnn2ncc(-c3ccnc(N(C)C)n3)c12 | binding |  | 1 µM | 78%
COc1cnc(Nc2cccc(S(N)(=O)=O)c2)nc1N1CCN(c2ccccc2)CC1 | binding | competition with immobilised ligand | 1 µM | 100%
CN(C)CC#Cc1ccc(OCCCc2sc(N3CCc4cccc(C(=O)Nc5nc6ccccc6s5)c4C3)nc2C(=O)O)c(F)c1 | cell-free assay | competition with immobilised ligand | 1 µM | 93%
Nc1ncc2c(n1)-c1c([nH]c3ccc(C#CC4CC4)cc13)CCCC2 | binding | competition with immobilised ligand | 1 µM | 33%
CN(CCCC(F)(F)F)c1nccc(-c2cnn3ncccc23)n1 | binding |  | 1 µM | 100%
C[C@@H]1CN(c2ccc3ncc(-c4ccc5[nH]nc(C6CC6)c5c4)n3n2)C[C@H](C)O1 | binding | competition with immobilised ligand | 50 nM | 76%
N[C@H]1CCN(c2nccc(-c3cnn4ncccc34)n2)C1 | binding |  | 1 µM | 87%
Cc1c(C(=O)O)cc(-c2ccc(C3CCNCC3)cc2)c2ccc(-c3ccc(C(F)(F)F)cc3)cc12 | cell-free assay | competition with immobilised ligand | 1 µM | 100%
